Compound activity deposited in PubChem by Johns Hopkins Ion Channel Center.
Hits are enriched below; roughly 2.3% of the tested compounds scored in any of these assays.
TRPC4 potent – allosteric potentiators of mouse TRPC4 channel | HEK293 TRPC4beta/mu-opioid, DAMGO EC20, Fluo-4 Ca2+ flux; stronger effect = higher value | B-score at 10 µM | actives 0.42% (n = 310,000) | AID 2227;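 active = B-score of calcium response area above 5 SD of library B-scores, with initial fluorescence ratio within 5 SD of library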;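 also: B-score of integrated fluorescence ratio over time as area under calcium response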
Target sequence (Q9QUQ5 whole entry, looked up): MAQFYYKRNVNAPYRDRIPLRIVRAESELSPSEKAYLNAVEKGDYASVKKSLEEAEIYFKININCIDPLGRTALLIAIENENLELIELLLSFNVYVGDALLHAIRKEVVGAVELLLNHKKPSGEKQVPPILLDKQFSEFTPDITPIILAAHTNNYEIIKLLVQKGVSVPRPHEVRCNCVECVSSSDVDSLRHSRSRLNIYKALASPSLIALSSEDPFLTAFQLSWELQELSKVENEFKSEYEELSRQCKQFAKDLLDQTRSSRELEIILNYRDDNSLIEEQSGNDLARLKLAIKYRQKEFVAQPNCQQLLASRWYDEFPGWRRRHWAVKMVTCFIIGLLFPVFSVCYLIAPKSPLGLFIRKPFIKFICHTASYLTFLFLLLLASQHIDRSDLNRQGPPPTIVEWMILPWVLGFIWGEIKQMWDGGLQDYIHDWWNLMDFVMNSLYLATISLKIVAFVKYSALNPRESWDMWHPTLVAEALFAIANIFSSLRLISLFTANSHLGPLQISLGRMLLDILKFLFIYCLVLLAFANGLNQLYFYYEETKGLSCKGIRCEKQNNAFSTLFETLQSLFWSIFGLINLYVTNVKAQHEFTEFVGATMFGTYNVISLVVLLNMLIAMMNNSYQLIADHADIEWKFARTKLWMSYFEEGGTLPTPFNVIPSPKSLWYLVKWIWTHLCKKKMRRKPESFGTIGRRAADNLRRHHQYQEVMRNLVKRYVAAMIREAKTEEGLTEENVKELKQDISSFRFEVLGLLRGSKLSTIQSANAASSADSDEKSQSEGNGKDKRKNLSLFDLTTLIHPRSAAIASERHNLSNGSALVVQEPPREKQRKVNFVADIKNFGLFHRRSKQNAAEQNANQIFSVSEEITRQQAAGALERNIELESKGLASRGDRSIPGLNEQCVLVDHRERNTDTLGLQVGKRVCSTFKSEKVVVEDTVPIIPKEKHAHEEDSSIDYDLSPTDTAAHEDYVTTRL
TRPC6 inh – mouse TRPC6 channel inhibition. HEK293-TRPC6, membrane potential dye, ACh-evoked depolarization; stronger effect = lower value. B-score at 10 µM. actives 1.1% (n = 310,000). AID 2553;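 active = B-score under library mean minus 3 SD, initial fluorescence not abnormally high, positive integrated signal ratio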;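 also: B-score derived from integrated fluorescence ratio over the kinetic read; more negative B-score means stronger inhibition of depolarization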
TRPC6 activator – activators of mouse TRPC6 channel; B-score at 10 µM; Q61143; HEK293-TRPC6 membrane potential dye fluorescence; stronger effect = higher value; actives 0.13% (n = 310,000);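 active = B-score of the integrated fluorescence ratio above library mean plus 3 SD, and starting fluorescence ratio within library mean plus 5 SD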;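 also: higher score means more depolarization so channel activation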
TRPC4 agonist – activators of mouse TRPC4 channel. HEK293 TRPC4beta/mu-opioid, Fluo4 calcium fluorescence; stronger effect = higher value. B-score at 10 µM. actives 0.49% (n = 310,000). AID 2237;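 active = B-score above 5 SD of library B-scores, and initial fluorescence ratio not above library mean plus 5 SD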;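 also: positive B-score marks a calcium rise read as TRPC4 activation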
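Assay system – TRPC4beta and mu-opioid receptor HEK293 stable cells · Measured by – Fluo4 fluorescence, kinetic · Schedule – dye loading 45 min room temperature, 110 s kinetic read · Read-out – B-scored integrated calcium fluorescence ratio · Controls – buffer and maximal DAMGO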
TRPC4 block – blocks the mouse TRPC4 cation channel | Q9QUQ5 | HEK293 TRPC4beta/mu-opioid, DAMGO-evoked Fluo4 calcium flux; stronger effect = lower value | B-score at 10 µM | actives 0.39% (n = 300,000);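 active = B-score over 3 SD under the library average, no early fluorescence shift, positive overall ratio signal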
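Material: HEK293 cells with stable TRPC4beta plus mu-opioid receptor expression / Probe or stimulus: DAMGO in two steps, submaximal then maximal / Compound: single concentration per test compound / Technique: kinetic Fluo4 fluorescence imaging of calcium influx / Read-out: per-well B score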
An asterisk follows results filed as active; i = inactive.

SMILES	TRPC4 potent	TRPC6 inh	TRPC6 activator	TRPC4 agonist	TRPC4 block
CCN(CC)P(=O)(/C=C(\Cl)c1ccccc1)/C=C(\Cl)c1ccccc1	17*	i	i	i	i
Cc1c(N=Nc2c(O)[nH]c(=S)[nH]c2=O)c(=O)n(-c2ccccc2)n1C	i	i	i	i	i
CCc1ccc(OCCCN=C(C)c2c(O)n(C)c(=O)n(C)c2=O)cc1	16*	i	i	i	i
[N-]=[N+]=CC(=O)OC[C@H](N)C(=O)O	i	i	i	i	i
CCCc1c(C)nc(SCC(=O)C(C)(C)C)nc1OC(=O)N(C)C	i	i	i	i	i
CC(C)(C)NC(=O)NC(=O)CN1CC=C(c2ccccc2)CC1	i	i	i	i	i
CC(C)OCC(O)CN1CC2C[C@@H](C1)Cn1c2cccc1=O (stereo not given in full)	i	i	i	i	i
CCCc1cc(=O)oc2cc(OCC(=O)N3CCC(C(=O)O)(c4ccccc4)CC3)ccc12	i	i	i	i	i
CN1CCN(C(=O)COc2ccc(-c3nc4ccccc4s3)cc2)CC1	i	i	i	i	i
O=C(NC1CONC1=O)OCC(Cl)(Cl)Cl (stereo not given)	i	i	i	i	i
CCCCn1c(NC(=O)c2ccc(Br)o2)c(C(=O)OCC)c2nc3ccccc3nc21	i	i	15*	i	i
OC(c1ccncc1)(c1ccc(F)cc1)c1ccc(F)cc1	i	i	i	i	i
CC(=O)NC1CC2CCC(C1)N2 (stereo not given)	i	i	i	i	i
O=P(Nc1ccccc1Cl)(c1ccccc1)c1nc2c(s1)CCCC2 (stereo not given)	14*	i	i	i	i
Cc1ccc(C)c(NC(=S)NCCc2cnc[nH]2)c1	i	i	i	142*	i
CC(Cc1ccccc1)NC(=O)Cc1ccc(N(C)C)cc1 (stereo not given)	i	i	i	i	i
CN(C)C1(CNC(=O)Nc2ccc(Cl)c(Cl)c2)CCCCC1	i	i	i	91*	i
COc1ccc(C(CNC(=O)c2ccc3c(c2)CCC3)N(C)C)cc1 (stereo not given)	i	i	i	209*	i
O=C(c1cccc(C(F)(F)F)c1)C1CCCN(Cc2ccccc2O)C1 (stereo not given)	i	i	i	i	-9*
C=C1C2[C@H](OC(C)=O)[C@@H]3CC(=O)[C@]4(C)OC[C@@]3(C)[C@@]4(O)[C@@H](OC(C)=O)[C@H](OC(C)=O)[C@@]2(COC(=O)c2ccccc2)[C@@H](OC(C)=O)C[C@@H]1O (stereo not given in full)	i	i	i	i	i
N=c1n(CCO)c2ccccc2n1Cc1ccccc1	i	i	i	i	-7*
O=C(CCCN1CCC2(CC1)C(=O)NCN2c1ccccc1)c1ccc(F)cc1	i	i	i	158*	i
C=CCn1c(O)c(N=Nc2c(C)n(C)n(-c3ccccc3)c2=O)c(=O)[nH]c1=S	i	i	i	45*	i
CCc1nccc2c1[nH]c1ccccc12	i	i	i	i	-6*
CC1(C)COC(Nc2cccc(Cl)c2)=N1	i	i	i	i	i
SMILES	TRPC4 potent	TRPC6 inh	TRPC6 activator	TRPC4 agonist	TRPC4 block
O=C(c1ccc(C(F)(F)F)cc1)C1CCCN(Cc2ccncc2)C1 (stereo not given)	i	i	i	51*	i
CCCn1cc(CN2CCCC(C(=O)c3cccc(OC)c3)C2)c(C)n1 (stereo not given)	i	i	i	i	i
CCOc1ccc(C(C)=O)cc1Cn1ccsc1=N	i	i	i	i	-5*
Cn1c(O)c(/C=N/N2CCOCC2)c(=O)[nH]c1=S	i	i	i	i	i
O=c1[nH]c(=S)n(C2CC2)c(O)c1C=NCCc1ccccc1	i	i	i	i	i
Cc1nn(Cc2ccccc2)c(C)c1C(=O)OCC(=O)Nc1cc(S(C)(=O)=O)ccc1Cl	i	i	i	i	i
COc1ccc(Cl)cc1C(=O)C1CCCN(CCO)C1 (stereo not given)	i	i	i	70*	i
CN1CCCC(C(O)(c2ccccc2)c2ccccc2)C1 (stereo not given)	i	i	i	i	i
CCOC(=O)C1(CCc2ccccc2)CCN(Cc2ccc(NC(C)=O)cc2)CC1	i	i	i	104*	i
CC/C(=N\Nc1ccccc1)c1c(O)n(-c2ccccc2)c(=O)[nH]c1=O	i	i	i	i	i
COc1cccc(CNCCc2ccc(F)cc2)c1	i	i	i	i	i
CCN(CC)CC(O)c1ccc(C2CCCC2)cc1 (stereo not given)	i	i	i	i	i
O=[N+]([O-])c1ccc(N2CCNCC2)cc1NC1CC1	i	i	i	117*	i
CSc1ccc(C(=O)C2CCCN(CCCn3cccn3)C2)cc1 (stereo not given)	i	i	i	83*	i
O=c1[nH]c(=O)n(Cc2ccc(F)cc2)c(O)c1C=NCCCn1ccnc1	i	i	i	i	i
O=C(Nc1ccccc1Cl)OC1CN2CCC1CC2 (stereo not given)	25*	i	i	i	i
Cc1ccc(-c2cc(-c3ccc(C)cc3)[n+](-c3ccc(C(=O)[O-])cc3)c(-c3ccc(C)cc3)c2)cc1	i	i	i	60*	i
CCOP(=O)(OCC)c1ccc(OP(=O)(c2cccc([N+](=O)[O-])c2)c2cccc([N+](=O)[O-])c2)cc1	i	i	i	i	i
C/C=C(\C)C(=O)OC1C(C)=C2C(C1OC(=O)CCCCC)C(C)(OC(C)=O)CC(OC(=O)CCC)C1(O)C2OC(=O)C1(C)O (stereo not given)	i	-5.8*	i	71*	i
CN1CCc2nc(N)c(C#N)c(-c3ccccc3)c2C1	i	i	i	i	i
CC(NC(=O)Cc1cccc2ccccc12)C(=O)N1CCC(=O)CC1 (stereo not given)	i	i	i	i	i
C[n+]1c(-c2ccccc2)cc(-c2ccc(Cl)cc2)cc1-c1ccccc1	i	i	i	i	i
